Data reported in ChEMBL document CHEMBL1125540, “Antiviral and antitumor structure-activity relationship studies on tetracyclic eudistomines” (1992).
Converted amounts (≈) assume the structure as drawn.

Tests used:
Assay type in all cases: functional
[1] = system: Vero; assay: Evaluation for antiviral activity against Coxsackie virus B4 in Vero cell cultures (Concentration required to reduce virus-induced cytopathogenicity by 50%); details: Chlorocebus sabaeus
Outline: (§1)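 Vero cultures were infected with parainfluenza-3, reovirus-1, Sindbis, Coxsackie B4 or Semliki forest virus. Values are concentrations giving 50% reduction of virus-induced cytopathogenicity, or a microscopically detectable alteration of normal cell morphology for cytotoxicity. Each is the average of two separate experiments.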

[2] = Evaluation for antiviral activity against vesicular stomatitis virus in primary rabbit kidney cell cultures(PRK) (Concentration required to reduce virus-induced cytopathogenicity by 50%); details: Oryctolagus cuniculus
[3] = Evaluation for antiviral activity against herpes simplex virus-2(G) in primary rabbit kidney cell cultures(PRK) (Concentration required to reduce virus-induced cytopathogenicity by 50%); details: Oryctolagus cuniculus
[4] = Evaluation in PRK cell cultures for cytotoxicity that is to cause microscopically detectable alteration of normal cell morphology; details: Oryctolagus cuniculus
[5] = system: HeLa; assay: Evaluation for antiviral activity against polio virus-1 in HeLa cell cultures (Concentration required to reduce virus-induced cytopathogenicity by 50%); details: Homo sapiens
Outline: (§2)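 HeLa cultures were infected with respiratory syncytial, vesicular stomatitis, Coxsackie B4 or polio-1 virus. The antiviral end-point is 50% reduction of virus-induced cytopathogenicity. Cytotoxicity is the minimum concentration producing microscopically detectable alteration of normal cell morphology.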

[6] = system: Vero; assay: Evaluation in Vero cell cultures for cytotoxicity that is to cause microscopically detectable alteration of normal cell morphology; details: Chlorocebus sabaeus; outline: as §1
[7] = Evaluated for antiviral activity against herpes simplex virus-1(KOS) in primary rabbit kidney cell cultures(PRK) (Concentration required to reduce virus-induced cytopathogenicity by 50%); details: Oryctolagus cuniculus
[8] = system: Vero; assay: Evaluation for antiviral activity against Sindbis virus in Vero cell cultures (Concentration required to reduce virus-induced cytopathogenicity by 50%); details: Chlorocebus sabaeus; outline: as §1
[9] = system: Influenza A virus; assay: Concentration required to reduce influenza virus A (ishikawa) induced cytopathogenicity by 50%
Outline: (§3)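 Influenza A and B virus replication in MDCK cultures. Antiviral value is the concentration giving 50% reduction of virus-induced cytopathogenicity. Cytotoxicity is the concentration causing a microscopically detectable change in normal cell morphology.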

[10] = system: MDCK; assay: Compound was evaluated in MDCK cell cultures for cytotoxicity that is to cause microscopically detectable alteration of normal cell morphology; details: Canis lupus familiaris; outline: as §3
[11] = system: Influenza B virus; assay: Concentration required to reduce influenza virus B (singapore) induced cytopathogenicity by 50%; outline: as §3
[12] = system: HeLa; assay: Evaluation in HeLa cell cultures for cytotoxicity that is to cause microscopically detectable alteration of normal cell morphology; details: Homo sapiens; outline: as §2
[13] = system: HeLa; assay: Evaluation for antiviral activity against vesicular stomatitis virus in HeLa cell cultures (Concentration required to reduce virus-induced cytopathogenicity by 50%); details: Homo sapiens; outline: as §2
[14] = Evaluation for antiviral activity against vaccinia virus in primary rabbit kidney cell cultures(PRK) (Concentration required to reduce virus-induced cytopathogenicity by 50%); details: Oryctolagus cuniculus
[15] = system: Vero; assay: Evaluation for antiviral activity against parainfluenza-3 virus in Vero cell cultures (Concentration required to reduce virus-induced cytopathogenicity by 50%); details: Chlorocebus sabaeus; outline: as §1
[16] = system: Vero; assay: Evaluation for antiviral activity against reo virus-1 in Vero cell cultures (Concentration required to reduce virus-induced cytopathogenicity by 50%); details: Chlorocebus sabaeus; outline: as §1
[17] = system: HeLa; assay: Evaluation for antiviral activity against Coxsackie virus B4 in HeLa cell cultures (Concentration required to reduce virus-induced cytopathogenicity by 50%); details: Homo sapiens; outline: as §2
[18] = system: Vero; assay: Evaluation for antiviral activity against forest virus in Vero cell cultures (Concentration required to reduce virus-induced cytopathogenicity by 50%); details: Chlorocebus sabaeus; outline: as §1
[19] = Evaluation for antiviral activity against herpes simplex virus-2(Lyons) in primary rabbit kidney cell cultures(PRK) (Concentration required to reduce virus-induced cytopathogenicity by 50%); details: Oryctolagus cuniculus
[20] = Evaluation for antiviral activity against herpes simplex virus-2(196) in primary rabbit kidney cell cultures(PRK) (Concentration required to reduce virus-induced cytopathogenicity by 50%); details: Oryctolagus cuniculus
[21] = Evaluation for antiviral activity against herpes simplex virus-1(TK-) (B2006) in primary rabbit kidney cell cultures(PRK) (Concentration required to reduce virus-induced cytopathogenicity by 50%); details: Oryctolagus cuniculus
[22] = Evaluation for antiviral activity against herpes simplex virus-1(F) in primary rabbit kidney cell cultures(PRK) (Concentration required to reduce virus-induced cytopathogenicity by 50%); details: Oryctolagus cuniculus
[23] = Evaluation for antiviral activity against herpes simplex virus-1 (McIntyre) in primary rabbit kidney cell cultures(PRK) (Concentration required to reduce virus-induced cytopathogenicity by 50%); details: Oryctolagus cuniculus
[24] = system: HeLa; assay: Compound was evaluated for antiviral activity against respiratory syncitial virus (long) in HeLa cell cultures (Concentration required to reduce virus-induced cytopathogenicity by 50%); details: Homo sapiens; outline: as §2
[25] = system: MOLT-4F; assay: Inhibitory effect on the proliferation of human T-lymphoblast cells (Molt-4F); details: read-out: ID50 (the source's name)
Outline: (§4)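 Proliferation assay in murine leukemia L1210, human T-lymphoblast Molt-4F and human T-lymphocyte MT-4 cells. ID50 is the dose inhibiting tumor cell proliferation by 50%, expressed in μg/mL.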

[26] = system: L1210; assay: Inhibitory effect on the proliferation of murine leukemia cells (L1210); details: Mus musculus, read-out: ID50 (the source's name); outline: as §4
[27] = system: MT4; assay: Inhibitory effect on the proliferation of human T-lymphocyte (MT-4); details: read-out: ID50 (the source's name); outline: as §4

| Compound | MIC [1] [µg/mL] | MIC [2] [µg/mL] | MIC [3] [µg/mL] | MCC [4] [µg/mL] | MIC [5] [µg/mL] | MCC [6] [µg/mL] | MIC [7] [µg/mL] | MIC [8] [µg/mL] | MCC [12] [µg/mL] | MIC [13] [µg/mL] | MIC [14] [µg/mL] | MIC [15] [µg/mL] | MIC [16] [µg/mL] | MIC [17] [µg/mL] | MIC [18] [µg/mL] | MIC [19] [µg/mL] | MIC [20] [µg/mL] | MIC [21] [µg/mL] | MIC [22] [µg/mL] | MIC [23] [µg/mL] | also measured |
| --- | --- | --- | --- | --- | --- | --- | --- | --- | --- | --- | --- | --- | --- | --- | --- | --- | --- | --- | --- | --- | --- |
| O[C@@H]1CSCON2CCc3c([nH]c4ccccc34)[C@@H]12 | > 40 | > 100 | > 100 | > 100 | > 100 | > 100 | > 100 | 20 (≈ 72.4 µM) | 100 | > 100 | > 100 | > 40 | > 40 | > 40 | > 40 |  |  |  |  |  | MIC [9]: > 1.6 µg/mL; MCC [10]: 3 µg/mL; MIC [11]: > 1.6 µg/mL |
| O=c1[nH]c(=O)n([C@H]2C[C@H](O)[C@@H](CO)O2)cc1/C=C/Br [BRIVUDINE] | > 400 | > 200 | 7 (≈ 21 µM) | > 400 | > 400 | > 400 |  | > 400 | > 400 | > 400 | 7 (≈ 21 µM) | > 400 | > 400 | > 400 | > 400 | 70 (≈ 210 µM) | 70 (≈ 210 µM) | 150 (≈ 450 µM) | 0.02 (≈ 0.06 µM) | 0.02 (≈ 0.06 µM) |  |
| C[C@@H]1CSCON2CCc3c([nH]c4ccccc34)[C@H]12 | 20 (≈ 72.9 µM) | > 100 | > 100 | > 100 | > 40 | > 100 | > 100 | 20 (≈ 72.9 µM) | 40 | > 40 | > 100 | > 40 | > 40 | > 40 | > 40 |  |  |  |  |  |  |
| Cn1c2c(c3ccccc31)CCN1OCSC[C@@H](N)[C@H]21 | > 10 | > 10 |  | 40 | > 10 | > 40 | > 10 | > 10 | > 10 | > 10 | > 10 | > 10 | > 10 | > 10 | > 10 | > 10 |  |  |  |  |  |
| N[C@H]1CSCON2CCc3c([nH]c4ccccc34)[C@@H]12 | 7 (≈ 25.4 µM) | 2 (≈ 7.26 µM) | 2 (≈ 7.26 µM) | > 10 | > 10 | 40 | 2 (≈ 7.26 µM) | 20 (≈ 72.6 µM) | 40 | 7 (≈ 25.4 µM) | 2 (≈ 7.26 µM) | 7 (≈ 25.4 µM) | 20 (≈ 72.6 µM) | > 10 | 10 (≈ 36.3 µM) | 2 (≈ 7.26 µM) | 2 (≈ 7.26 µM) | 7 (≈ 25.4 µM) | 2 (≈ 7.26 µM) | 2 (≈ 7.26 µM) | MIC [24]: 3 µg/mL (≈ 10.9 µM); IC50 [25]: 1.54 µg/mL (≈ 5.59 µM); MIC [9]: 3 µg/mL (≈ 10.9 µM); MCC [10]: 40 µg/mL; MIC [11]: 3 µg/mL (≈ 10.9 µM); IC50 [26]: 1.24 µg/mL (≈ 4.5 µM) |
| Nc1nccc2c1ncn2[C@@H]1C[C@H](CO)[C@@H](O)[C@H]1O [3-DEAZAARISTEROMYCIN A] | 20 (≈ 75.7 µM) | 2 (≈ 7.57 µM) | > 200 | > 400 | > 400 | > 400 | > 200 | 20 (≈ 75.7 µM) | > 400 | 2 (≈ 7.57 µM) | 0.7 (≈ 2.65 µM) | 2 (≈ 7.57 µM) | 2 (≈ 7.57 µM) | > 400 | > 400 | > 200 | > 200 | 150 (≈ 568 µM) | > 200 | > 200 |  |
| NC(=O)c1ncn([C@@H]2O[C@H](CO)[C@@H](O)[C@H]2O)n1 [RIBAVIRIN] | 70 (≈ 287 µM) | > 400 | > 200 | > 400 | 70 (≈ 287 µM) | > 400 | > 200 | 40 (≈ 164 µM) | > 400 | 20 (≈ 81.9 µM) | 20 (≈ 81.9 µM) | 20 (≈ 81.9 µM) | 70 (≈ 287 µM) | 70 (≈ 287 µM) | 40 (≈ 164 µM) | > 200 | > 200 | > 200 | > 200 | > 200 | MIC [24]: 3 µg/mL (≈ 12.3 µM); MIC [9]: 15 µg/mL (≈ 61.4 µM); MCC [10]: > 200 µg/mL; MIC [11]: 15 µg/mL (≈ 61.4 µM) |
| Cn1c2c(c3ccccc31)CCN1OCSC[C@@H](N)[C@@H]21 | 0.7 (≈ 2.42 µM) | 7 (≈ 24.2 µM) | 0.7 (≈ 2.42 µM) | > 40 | 2 (≈ 6.91 µM) | > 20 | 3 (≈ 10.4 µM) | 2 (≈ 6.91 µM) | > 10 | 7 (≈ 24.2 µM) | 1.5 (≈ 5.18 µM) | 0.7 (≈ 2.42 µM) | 1 (≈ 3.46 µM) | 7 (≈ 24.2 µM) | 2 (≈ 6.91 µM) | 0.7 (≈ 2.42 µM) | 1 (≈ 3.46 µM) | 7 (≈ 24.2 µM) | 2 (≈ 6.91 µM) | 0.7 (≈ 2.42 µM) | IC50 [25]: 0.37 µg/mL (≈ 1.28 µM); IC50 [27]: 0.69 µg/mL (≈ 2.38 µM); IC50 [26]: 0.56 µg/mL (≈ 1.94 µM) |
